# ChEMBL document CHEMBL3804803, “Pyrrolopyrimidine Derivatives as Novel Inhibitors of Multidrug Resistance-Associated Protein 1 (MRP1, ABCC1)” (J Med Chem, 2016)
# Legend:
# [1] = target: T1, Broad substrate specificity ATP-binding cassette transporter ABCG2 (Homo sapiens, UniProt Q9UNQ0); assay: Inhibition of BCRP (unknown origin) expressed in MDCK2 cells assessed as pheophorbide A accumulation preincubated for 20 mins measured after 120 mins by flow cytometry; assay type: cell-based, MDCK-II
# T1 sequence (Q9UNQ0 whole entry): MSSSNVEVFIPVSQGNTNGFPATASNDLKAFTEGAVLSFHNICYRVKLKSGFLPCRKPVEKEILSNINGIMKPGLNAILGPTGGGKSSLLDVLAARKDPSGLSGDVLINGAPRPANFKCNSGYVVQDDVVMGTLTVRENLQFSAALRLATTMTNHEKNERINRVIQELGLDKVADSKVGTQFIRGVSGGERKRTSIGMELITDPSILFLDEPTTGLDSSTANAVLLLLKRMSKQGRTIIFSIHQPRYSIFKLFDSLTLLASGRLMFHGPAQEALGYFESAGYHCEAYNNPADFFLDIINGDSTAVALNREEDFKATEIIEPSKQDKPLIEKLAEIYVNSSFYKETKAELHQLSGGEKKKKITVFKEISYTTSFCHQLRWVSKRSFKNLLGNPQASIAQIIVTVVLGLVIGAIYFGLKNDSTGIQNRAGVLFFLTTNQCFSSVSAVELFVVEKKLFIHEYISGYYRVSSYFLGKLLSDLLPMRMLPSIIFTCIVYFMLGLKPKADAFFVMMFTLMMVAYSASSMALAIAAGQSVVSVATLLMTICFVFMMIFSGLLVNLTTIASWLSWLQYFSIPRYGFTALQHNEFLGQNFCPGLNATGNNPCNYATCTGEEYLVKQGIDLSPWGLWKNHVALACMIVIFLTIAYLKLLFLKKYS
# Method in brief: (§1)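 MDCK II BCRP cells (GFP detected in FL1 to monitor BCRP expression), about 45,000 per well. Preincubated 20 min at 37 °C, 5% CO2 with compound (1–100 µM solutions, 20 µL into 200 µL final volume). Pheophorbide A added (20 µL of 5 µM solution) for 120 min to reach steady state. Cells resuspended, then flow cytometry: 488 nm excitation, FL3 ≥670 nm. […] The four-parameter logistic top was constrained to Ko143; ≥3 experiments in duplicate.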
# [2] = target: T2, Multidrug resistance-associated protein 1 (Homo sapiens, UniProt P33527); assay: Inhibition of MRP1 in human H69AR cells assessed as daunorubicin accumulation preincubated for 15 mins measured after 180 mins by flow cytometry; assay type: cell-based
# T2 sequence (P33527 whole entry): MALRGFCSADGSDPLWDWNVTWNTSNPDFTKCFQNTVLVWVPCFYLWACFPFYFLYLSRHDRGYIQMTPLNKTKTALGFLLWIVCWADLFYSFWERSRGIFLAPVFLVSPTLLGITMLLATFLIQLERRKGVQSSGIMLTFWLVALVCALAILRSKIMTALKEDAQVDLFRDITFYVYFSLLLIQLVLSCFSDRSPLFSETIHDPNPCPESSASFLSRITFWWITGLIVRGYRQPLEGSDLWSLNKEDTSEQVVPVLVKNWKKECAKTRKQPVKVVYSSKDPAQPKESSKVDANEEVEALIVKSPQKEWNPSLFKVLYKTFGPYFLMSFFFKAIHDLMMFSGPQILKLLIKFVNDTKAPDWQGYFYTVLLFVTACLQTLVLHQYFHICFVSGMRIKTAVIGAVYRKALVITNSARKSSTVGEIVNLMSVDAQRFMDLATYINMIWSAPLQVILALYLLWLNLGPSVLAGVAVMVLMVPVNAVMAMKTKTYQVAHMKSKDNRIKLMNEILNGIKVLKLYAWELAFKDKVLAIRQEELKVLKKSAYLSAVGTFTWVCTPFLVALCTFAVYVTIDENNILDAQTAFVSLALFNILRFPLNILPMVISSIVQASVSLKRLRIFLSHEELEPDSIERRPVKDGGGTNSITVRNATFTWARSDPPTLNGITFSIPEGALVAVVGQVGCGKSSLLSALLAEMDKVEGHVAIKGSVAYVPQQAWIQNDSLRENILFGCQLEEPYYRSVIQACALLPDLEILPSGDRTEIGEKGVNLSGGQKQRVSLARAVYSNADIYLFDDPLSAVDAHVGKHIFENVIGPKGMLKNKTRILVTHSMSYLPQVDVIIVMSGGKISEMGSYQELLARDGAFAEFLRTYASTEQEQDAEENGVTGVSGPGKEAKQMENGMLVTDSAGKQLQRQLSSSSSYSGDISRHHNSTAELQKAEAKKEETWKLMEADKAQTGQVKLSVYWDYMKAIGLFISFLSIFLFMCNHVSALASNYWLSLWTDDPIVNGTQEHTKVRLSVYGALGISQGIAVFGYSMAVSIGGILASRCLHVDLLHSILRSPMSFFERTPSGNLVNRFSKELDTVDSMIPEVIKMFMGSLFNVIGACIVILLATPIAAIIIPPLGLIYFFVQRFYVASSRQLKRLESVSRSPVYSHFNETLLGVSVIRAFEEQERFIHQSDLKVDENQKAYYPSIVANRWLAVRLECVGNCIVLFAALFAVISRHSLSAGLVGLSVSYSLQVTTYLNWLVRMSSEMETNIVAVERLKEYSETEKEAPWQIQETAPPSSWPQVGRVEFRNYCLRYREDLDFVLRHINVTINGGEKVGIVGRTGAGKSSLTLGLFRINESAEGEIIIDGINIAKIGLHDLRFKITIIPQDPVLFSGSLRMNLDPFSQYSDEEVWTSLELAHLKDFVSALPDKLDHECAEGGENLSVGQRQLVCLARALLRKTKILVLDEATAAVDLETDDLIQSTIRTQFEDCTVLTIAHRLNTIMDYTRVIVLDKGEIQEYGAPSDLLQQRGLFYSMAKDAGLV
# Method in brief: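 H69 AR cells, about 60,000 per well in culture medium. Preincubated 15 min with compound diluted in unsupplemented medium, then daunorubicin added (20 µL of 30 µM solution). Held 180 min at 37 °C, 5% CO2, protected from light, to reach steady state. Cells resuspended; flow cytometry with 488 nm excitation, FL3 ≥670 nm. IC50 from four-parameter logistic with variable Hill slope; ≥3 independent experiments in duplicate.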
# Homo sapiens = organism: Homo sapiens; assay: Inhibition of P-gp (unknown origin) at 10 uM after 30 mins by calcein AM accumulation assay
# [3] = target: T2, Multidrug resistance-associated protein 1; assay: Inhibition of MRP1 in human H69AR cells incubated for 20 mins measured every 60 seconds by calcein-AM accumulation assay
# BCRP (ABCG2) = target: T3, BCRP (ABCG2) (Homo sapiens, UniProt Q9UNQ0); assay: Inhibition of BCRP (unknown origin) expressed in MDCK2 cells assessed as pheophorbide A accumulation at 10 uM preincubated for 20 mins measured after 120 mins by flow cytometry; assay type: cell-based, MDCK-II; conditions: MDCK2 cells expressing BCRP, probe pheophorbide A; method in brief: as §1
# T3 sequence (Q9UNQ0 whole entry): T1 sequence (Q9UNQ0 whole entry)
# [4] = target: T2, Multidrug resistance-associated protein 1; assay: Inhibition of MRP1 in human H69AR cells incubated for 20 mins measured […] by calcein-AM accumulation assay; assay type: cell-based
# Method in brief: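 H69 AR cells, about 60,000 per well in Krebs-HEPES buffer pH 7.4. Incubated 20 min at 37 °C, 5% CO2 with compound (100 nM–100 µM solutions, 20 µL in 200 µL final volume). Calcein AM then added (20 µL of 3.125 µM). Fluorescence (ex 485/em 520 nm, 37 °C) read every 60 s. Slope between min 5 and 30 plotted against log concentration; four-parameter logistic fit; ≥3 experiments in duplicate.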
# [5] = Inhibition of P-gp in human A2780/ADR cells after 30 mins by calcein AM accumulation assay; assay type: cell-based; conditions: 0.5 h
# [6] = target: T2, Multidrug resistance-associated protein 1; conditions: h69ar, 72 h, 10 µM
# [7] = target: T2, Multidrug resistance-associated protein 1; conditions: h69ar, 72 h, 5 µM
# [8] = target: T2, Multidrug resistance-associated protein 1; conditions: h69ar, 72 h, 1 µM
# [9] = Cytotoxicity against human H69AR cells overexpressing MRP1 assessed as reduction in cell viability at 10 uM after 72 hrs by MTT assay; assay type: cell-based; conditions: for Activity: h69ar, 72 h, 10 µM
# Method in brief: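 H69 AR cells, about 20,000 per well, 72 h at 37 °C in humidified CO2 with compound at 10 µM. MTT (5 mg/mL, 20 µL) added for 1 h, then DMSO solubilization and absorbance 570 nm with 690 nm background. Viability scaled between plain medium (100%) and 10% DMSO (0%). ≥3 independent experiments in duplicate.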
# [10] = Cytotoxicity against human H69AR cells overexpressing MRP1 assessed as growth inhibition after 72 hrs by MTT assay; assay type: cell-based
# Method in brief: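 H69 AR cells, about 20,000 per well, exposed 72 h at 37 °C in humidified CO2 to test compound diluted in culture medium (100 nM to 100 µM solutions, 20 µL added to 180 µL cells). Then MTT (5 mg/mL, 20 µL) for 1 h, formazan taken up in DMSO, absorbance 570 nm minus 690 nm. Plain medium set 100% viability, 10% DMSO 0%. GI50 from variable-slope nonlinear fit; ≥3 independent experiments in duplicate.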
# [11] = target: T2, Multidrug resistance-associated protein 1; assay: Inhibition of MRP1 in daunorubicin resistant human H69AR cells assessed as potentiation of daunorubicin-induced growth inhibition at 1 to 10 uM after 72 hrs by MTT assay relative to control; assay type: cell-based
Structure (SMILES),IC50 [1] [µM],IC50 [2] [µM],inhibition (Homo sapiens) [%],IC50 [3] [µM],"inhibition at 2 h, 10 µM (BCRP (ABCG2)) [%]",IC50 [4] [µM],IC50 [5] [µM],GI50 [6] [µM],GI50 [7] [µM],GI50 [8] [µM],Activity [9],GI50 at 72 h [10] [µM],fold change (FC) [11],"cytotoxicity at 72 h, 10 µM ([9]; H69AR cells overexpressing MRP1, read-out: INH) [%]"
CC(C)n1cc(C#N)c2ncnc(N3CCN(CCc4ccccc4)CC3)c21,,1.24,> 25,0.821,< 25,,,,,,,,,
N#Cc1c2n(c3c(NCc4ccccc4)ncnc13)CCCC2,15.8,8.8,> 25,14.2,> 25,,,,,,,,,
N#Cc1cn(Cc2ccccc2)c2c(N3CCN(Cc4ccccc4)CC3)ncnc12,,0.876,> 25,2.77,< 25,,,,,,,,,
N#Cc1c2n(c3c(NCCCc4ccccc4)ncnc13)CCCC2,6.07,2.84,> 25,2.5,> 25,,,0.45,0.751,2.41,Non-toxic,132,,
N#Cc1cn(C2CC2)c2c(N3CCN(CCc4ccccc4)CC3)ncnc12,,0.2,> 25,0.247,< 25,,,,,,Non-toxic,36,10,
CCCn1cc(C#N)c2ncnc(N3CCN(CCc4ccccc4)CC3)c21,,0.418,> 25,0.543,< 25,,41.9,,,,,,,
CCn1cc(C#N)c2ncnc(N3CCN(CCc4ccccc4)CC3)c21,,0.789,> 25,1.06,< 25,,,,,,,,,
N#Cc1c2n(c3c(Nc4ccccc4)ncnc13)CCCC2,7.68,9.41,> 25,14.2,> 25,,,,,,,,,
N#Cc1cn(CCCc2ccccc2)c2c(N3CCN(CCc4ccccc4)CC3)ncnc12,,0.586,> 25,0.956,< 25,,,,,,,,,
N#Cc1cn(-c2ccccc2)c2c(N3CCN(CCc4ccccc4)CC3)ncnc12,,0.34,> 25,0.75,< 25,,6.82,,,,,23.6,,40
N#Cc1c2n(c3c(N4CCNCC4)ncnc13)CCCC2,,10.8,> 25,27.3,> 25,,,1.83,2.48,2.94,Non-toxic,60.6,,
N#Cc1cn(CCCc2ccccc2)c2c(N3CCN(Cc4ccccc4)CC3)ncnc12,,2.36,> 25,3.15,< 25,,,,,,,,,
N#Cc1cn(Cc2ccccc2)c2c(N3CCN(CCc4ccccc4)CC3)ncnc12,,0.623,> 25,1,< 25,,10.6,,,,,,,
N#Cc1cn(CCc2ccccc2)c2c(N3CCN(Cc4ccccc4)CC3)ncnc12,,0.983,> 25,0.91,< 25,,,,,,,,,
Cn1cc(C#N)c2ncnc(N3CCN(CCc4ccccc4)CC3)c21,,0.7,> 25,0.714,< 25,,,,,,,,,
N#Cc1c2n(c3c(NCCc4ccccc4)ncnc13)CCCC2,,4.98,> 25,8.37,> 25,,,,,,,,,
N#Cc1cn(CCc2ccccc2)c2c(N3CCN(CCc4ccccc4)CC3)ncnc12,,1.12,> 25,1.02,< 25,,32.5,,,,,,,

# Further lines, with some results ahead:
IC50 [1] [µM],IC50 [2] [µM],inhibition (Homo sapiens) [%],IC50 [3] [µM],"inhibition at 2 h, 10 µM (BCRP (ABCG2)) [%]",IC50 [4] [µM],IC50 [5] [µM],Structure (SMILES),GI50 [6] [µM],GI50 [7] [µM],GI50 [8] [µM],Activity [9],GI50 at 72 h [10] [µM],fold change (FC) [11],"cytotoxicity at 72 h, 10 µM ([9]; H69AR cells overexpressing MRP1, read-out: INH) [%]"
5.91,2.9,> 25,2.56,> 25,,,N#Cc1c2n(c3c(N4CCN(c5ccccc5)CC4)ncnc13)CCCC2,,,,,,,
,15.1,> 25,,> 25,8.98,,N#Cc1c2n(c3c(N4CCN(c5ccccc5)CC4)ncnc13)CCCCC2,,,,,,,
8.24,0.636,> 25,0.671,> 25,,32.3,N#Cc1c2n(c3c(N4CCN(Cc5ccccc5)CC4)ncnc13)CCCC2,,,,,,,
14.3,1.07,> 25,1.62,> 25,,,N#Cc1c2n(c3c(N4CCN(C(c5ccccc5)c5ccccc5)CC4)ncnc13)CCCC2,,,,,,,
9.94,0.643,> 25,,> 25,0.833,19.2,N#Cc1c2n(c3c(N4CCN(CCc5ccccc5)CC4)ncnc13)CCCCC2,,,,Non-toxic,79.8,,
,0.866,> 25,1.22,< 25,,,N#Cc1cn(-c2ccccc2)c2c(N3CCN(Cc4ccccc4)CC3)ncnc12,,,,,,,
8.71,1.01,> 25,,> 25,1.95,28.6,N#Cc1c2n(c3c(N4CCN(C(c5ccccc5)c5ccccc5)CC4)ncnc13)CCCCC2,,,,,,,
4.25,2.87,> 25,5.06,> 25,,,CN1CCN(c2ncnc3c(C#N)c4n(c23)CCCC4)CC1,,,,,,,
8.19,0.197,> 25,0.37,> 25,,18.8,N#Cc1c2n(c3c(N4CCN(CCc5ccccc5)CC4)ncnc13)CCCC2,,,,Non-toxic,39.9,,
